Published values from different studies.
Each line is one published result; the experiments were not run side by side.
EGFR G719S: Epidermal growth factor receptor (EGFR, Homo sapiens, UniProt P00533, G719S)
EGFR: Epidermal growth factor receptor (EGFR, Homo sapiens, UniProt P00533)
EGFR G719C: Epidermal growth factor receptor (EGFR, Homo sapiens, UniProt P00533, G719C)
EGFR L858R/T790M: Epidermal growth factor receptor (EGFR, Homo sapiens, UniProt P00533, L858R/T790M)
EGFR L858R: Epidermal growth factor receptor (EGFR, Homo sapiens, UniProt P00533, L858R)

SMILES	target	observed	action	technique	tested at	measurement	result
CCCCC(=O)Nc1ccc(-c2ccc3ncn(CCC)c(=O)c3c2)cn1	EGFR G719S	binding	–	competition with immobilised ligand	0.5 µM	remaining binding	100%
C#Cc1cnc(Nc2ccnc(CO)c2)nc1Nc1ccccc1S(C)(=O)=NC#N (stereo not shown)	EGFR	enzyme activity	inhibitor	radiometric	1 µM	remaining activity	80%
CO[C@@H]1[C@H](N(C)C(=O)c2ccccc2)C[C@H]2O[C@]1(C)n1c3ccccc3c3c4c(c5c6ccccc6n2c5c31)C(=O)NC4	EGFR G719C	enzyme activity	inhibitor	–	1 µM	inhibition	17%
C[C@H]1CC[C@H](n2c3cnccc3c3cnc(Nc4ccc5c(n4)CCN(C(=O)CO)C5)nc32)CC1	EGFR L858R/T790M	cell-free assay	–	–	1 µM	remaining signal	93%
CC#CC(=O)N1CCC[C@H]1c1nc(-c2ccc(C(=O)Nc3ccccn3)cc2)c2c(N)nccn12	Epidermal growth factor receptor (EGFR, Homo sapiens, UniProt P00533, del752-759)	enzyme activity	inhibitor	–	1 µM	inhibition	0%
CN1CCN(C(=O)c2ccc(NC(=O)Nc3ccc(N(C)c4ccnc(Nc5ccc(CS(C)(=O)=O)cc5)n4)cc3)cc2)CC1	EGFR G719C	binding	–	–	1 µM	remaining binding	95%
C=CC(=O)N1CCC([C@@H]2CCNc3c(C(N)=O)c(-c4ccc(Oc5ccccc5)cc4)nn32)CC1	EGFR G719S	cell-free assay	–	–	1 µM	inhibition	95%
COc1ccc2[nH]c3c4[nH]c5ccc(OC)cc5c4c4c(c3c2c1)C(=O)NC4=O	EGFR L858R	binding	–	–	1 µM	remaining binding	50%
COc1ccc2oc(-c3ccc4nc(N)oc4c3)c/c(=N\c3ccccc3NC(=O)CCN)c2c1	Epidermal growth factor receptor (EGFR, Homo sapiens, UniProt P00533, T790M)	cell-free assay	–	–	1 µM	remaining signal	99%
CNC(=O)c1ccccc1Nc1nc(Nc2ccc(CO)nc2)ncc1Cl	EGFR	enzyme activity	inhibitor	radiometric	1 µM	remaining activity	26%
Cc1ccc(NC(=O)c2ccnc(C(F)(F)F)c2)cc1-c1cc(OCCO)nc(N2CCOCC2)c1	EGFR L858R/T790M	binding	–	–	1 µM	remaining binding	84%
CS(=O)(=NC#N)c1ccccc1Nc1nc(Nc2ccc(CO)nc2)ncc1Cl (stereo not shown)	EGFR	enzyme activity	inhibitor	radiometric	1 µM	remaining activity	98.3%
C1=C/COCc2cc(ccc2OCCN2CCCC2)Nc2nccc(n2)-c2cccc(c2)COC/1	EGFR L858R	binding	–	–	0.1 µM	remaining binding	71%
